EBI2 block: blocks human EBI2 receptor beta-arrestin signaling. hit rate 0.81% among 360,000. inhibition, % at 5 µM. AID 651636. EBI2 beta-arrestin recruitment, luminescence, 7a,25-OHC stimulated; in the data active means inhibition above about 38%;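 further: enzyme fragment complementation signal reports receptor beta-arrestin coupling in cells; 0% = agonist plus DMSO wells and 100% = wells without agonist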
CCR6 antag: CCR6 (human) receptor antagonism; hit rate 0.49% among 340,000; AID 493098; inhibition, % at 20 µM; P51684; CHO-K1 CCR6 PathHunter beta-arrestin, luminescence, CCL20-stimulated;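 active means compounds whose inhibition of the agonist-driven luminescence signal at 20 µM reaches about 50%, limit read from the data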;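 further: cells stimulated with CCL20 at 14 nM final; plate controls were DMSO with CCL20 for no effect and DMSO without agonist for full effect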
m5-HT2A agonist: mouse HTR2A agonism via beta-arrestin recruitment. hit rate 0.66% among 360,000. P35363. CHO-K1 mHTR2A beta-arrestin complementation, luminescence; percent of 30 µM serotonin response. activation, % at 7.6 µM. AID 624169;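 active means activation above a run cutoff, the mean activation of all tested compounds plus 3 SD, cut at about 14% in these data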;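 further: 0% = plate median of compound wells and 100% = 30 µM serotonin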
CXCR6 inh: inhibitors of human CXCR6 receptor; O00574; CHO-K1 PathHunter CXCR6 beta-arrestin, luminescence; inhibition, % at 20 µM; hit rate 0.36% among 360,000; AID 602244; in the data active means inhibition above about 34%, passing the limit was not always enough;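 further: antagonist mode with CXCL16 agonist at 10 nM final; 0% = 10 nM CXCL16 with DMSO and 100% = unstimulated wells without agonist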
APJ antagonist: blocks the human apelin receptor APJ | CHO-K1 APJ beta-arrestin complementation, luminescence | inhibition, % at 20 µM | hit rate 0.32% among 330,000;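 active means inhibition above about 40% at 20 µM, limit read from the data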;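 further: cells challenged with 10 nM apelin-13 agonist together with compound; plate controls were apelin-13 plus DMSO wells for no effect and DMSO wells lacking apelin-13 for full effect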
Target sequence (P35414 whole entry, looked up): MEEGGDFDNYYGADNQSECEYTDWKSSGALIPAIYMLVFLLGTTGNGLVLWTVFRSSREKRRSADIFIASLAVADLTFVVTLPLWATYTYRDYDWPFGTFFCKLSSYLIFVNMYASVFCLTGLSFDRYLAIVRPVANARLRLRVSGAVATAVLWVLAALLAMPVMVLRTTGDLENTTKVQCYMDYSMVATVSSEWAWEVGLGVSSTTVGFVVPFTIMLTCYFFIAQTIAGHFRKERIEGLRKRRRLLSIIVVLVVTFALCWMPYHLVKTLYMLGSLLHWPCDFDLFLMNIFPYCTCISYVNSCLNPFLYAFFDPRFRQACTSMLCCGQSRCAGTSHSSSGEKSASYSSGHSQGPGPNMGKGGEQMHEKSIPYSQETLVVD
APJ agonist: APJ receptor agonism; P35414; activation, % at 20 µM; CHO-K1 APJ PathHunter beta-arrestin, luminescence; 0% DMSO wells, 100% apelin; hit rate 0.11% among 330,000;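 active means activation more than six SD over the plate average, tested at 20 µM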;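 further: 0% = DMSO alone and 100% = apelin-13 at 10 nM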
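Assay system: CHO-K1 APJ beta-arrestin complementation cell line / Compound: single test compound dose, 20 µM final, 1% DMSO / Times: overnight seeding, 90 min compound at 25 °C, 1 h detection / Technique: beta-gal luminescence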
APJ antag confirm: confirmation of human APJ apelin receptor antagonists | shares compounds with APJ antagonist | APJ beta-arrestin recruitment, luminescence, antagonist mode | inhibition, % at 20 µM | hit rate 66% among 950; in the data active means inhibition above about 50%
CXCR6 confirm: CXCR6 antagonism confirmation, single concentration. shares compounds with CXCR6 inh. CHO-K1 CXCR6 PathHunter beta-arrestin, luminescence. inhibition, % at 20 µM. hit rate 65% among 700. AID 602409;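 active means mean inhibition over four retests above 40%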;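 further: receptor stimulated with 10 nM CXCL16 agonist; beta-galactosidase fragment complementation upon beta-arrestin recruitment to receptor; plate controls were CXCL16 plus DMSO for no effect and DMSO without CXCL16 for full effect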
Starred values were filed as active, the others as inactive; nt = not tested or not shown. Shown are actives, neighbours in structure and some others; about 2.2% of the full set was active somewhere.

SMILES | EBI2 block | CCR6 antag | m5-HT2A agonist | CXCR6 inh | APJ antagonist | APJ agonist | APJ antag confirm | CXCR6 confirm
COC(=O)C[C@@H]1CC[C@H](NC(=O)Nc2ccc(OC)cc2)[C@@H](CO)O1 | 0.9 | nt | 1.9 | nt | nt | nt | nt | nt
CC(C)C[C@H](NC(=O)N1CCn2c1nc1ccccc12)C(=O)NCCc1ccccc1 | 8.4 | 6.9 | 2.7 | 0.7 | 17.2 | 0.2 | nt | nt
CCN1CCN(C(=O)c2ccc(CS(=O)(=O)Cc3ccccc3Cl)o2)CC1 | 1.2 | nt | 5.6 | -4.9 | nt | nt | nt | nt
C#Cc1cccc(Nc2nc(NCc3ccccc3)nc3ccsc23)c1 | -4.2 | nt | -4.9 | -14.9 | nt | nt | nt | nt
O=C(Nc1ccc(F)cc1)c1nc(S(=O)(=O)Cc2ccccc2)ncc1Cl | 41.8 | 77.6* | -2.3 | 61.6* | 40.3* | -6.2 | 84.4* | 67.2*
CCOCCCN1C(=O)CN(C2CCCCC2)C(=O)C1c1ccc(OC)c(OC)c1 (centres undefined) | 5.0 | 0.1 | 10.1 | 1.7 | 40.0 | -2.0 | 5.9 | nt
CC(C)(C)c1ccc(-n2nc(C#N)c(Cl)cc2=O)cc1 | 82.5* | 49.8 | -5.3 | 60.8* | 60.0* | -1.5 | 83.4* | 69.5*
CCOC(=O)N1CCC(N2C(=O)c3ccc(C(=O)NCc4ccc(F)cc4)cc3C2=O)CC1 | -1.2 | 10.6 | -4.8 | 0.0 | 9.0 | -2.5 | nt | nt
COc1ccc(C)c(-n2c(=O)n(Cc3ccccc3)c(=O)c3[nH]cnc32)c1 | 36.8 | 80.8* | -17.8 | 69.1* | 68.6* | -18.8 | 117.3* | 69.6*
CCn1c(SCC(=O)NNC(=O)c2ccc(C)cc2)nnc1-c1ccncc1 | -2.1 | -9.5 | 1.6 | -5.0 | -30.4 | -3.8 | nt | nt
CCS(=O)(=O)c1ncc(Cl)c(C(=O)Nc2ccc(S(=O)(=O)N(C)c3ccccc3)cc2)n1 | 86.5* | 94.4* | -11.2 | 85.0* | 67.4* | -5.0 | 102.2* | 92.3*
Cc1cccnc1Nc1nc(-c2ccccn2)cs1 | 75.8* | 72.0* | -15.1 | 71.5* | 79.6* | -10.5 | 103.2* | 88.6*
C/C(=N\NC(=O)Cn1c(-c2ccccn2)nc2ccccc21)c1ccccc1 | 7.9 | 60.3* | 0.8 | 45.5* | 46.6* | -8.5 | 71.6* | 47.2*
COc1ccc(-c2nc(N)nc(C(F)(F)F)c2-c2ccccc2OC)c(O)c1 | 7.5 | -5.9 | 4.9 | 0.9 | 0.2 | 2.1 | nt | nt
O=C(N/N=C/c1cc([N+](=O)[O-])ccc1O)NC12CC3CC(CC(C3)C1)C2 | 16.1 | 13.7 | 1.6 | 11.9 | 17.9 | -2.8 | nt | nt
CCCCNC(=O)C(NC(=O)c1cccc2ccccc12)C(=O)c1ccccc1 (centres undefined) | 2.7 | nt | 2.6 | 7.8 | nt | nt | nt | nt
COC(=O)CSc1[nH]c2ccc(Br)cc2c1[N+](=O)[O-] | 17.7 | 60.8* | 3.0 | 40.8* | 41.1* | -7.4 | 55.4* | 46.3*
COc1ccc(OC)c(NC(=O)c2nc(S(=O)(=O)Cc3ccccc3)ncc2Cl)c1 | 84.9* | 83.6* | -10.3 | 58.7* | 63.5* | -8.7 | 95.6* | 68.8*
CCN(C(=O)CSc1nc(-c2cccs2)nc2ccccc12)C1CCS(=O)(=O)C1 (centres undefined) | -4.9 | 5.2 | 1.8 | -8.3 | 4.0 | -3.5 | nt | nt
O=C(O)c1cc2c(s1)-c1ccccc1OC2 | 5.2 | 1.8 | 1.0 | 0.9 | -14.7 | -1.3 | nt | nt
Cn1ncc(Cl)c1C(=O)Nc1nnc(C2CC2)s1 | -6.5 | -3.0 | -0.7 | 1.2 | -39.9 | 6.2 | nt | nt
CC1(C(=O)NS(=O)(=O)c2cccc(OC(F)F)c2)CCN1C(=O)C1CCCCC1 (centres undefined) | 2.8 | nt | 5.4 | -0.3 | nt | nt | nt | nt
CCOC(=O)C1=C(C)NC2=C(C(=O)CC(c3cccs3)C2)C1c1cccs1 (centres undefined) | 30.8 | 54.0* | -5.5 | 41.8* | 40.6* | -10.8 | 73.5* | 45.2*
O=C(NNC(=O)C12CC3CC(CC(C3)C1)C2)c1ccccn1 | -1.9 | 91.5* | -7.8 | 70.8* | 48.5* | -7.9 | 68.9* | 79.2*
O=C(NNC(=S)Nc1ccccc1)Nc1ccccc1 | -2.0 | 53.6* | -1.9 | 71.2* | 43.0* | -3.0 | 38.9 | 38.7
